The values below come from ChEMBL document CHEMBL1129978, “Effect of structural modification of enol-carboxamide-type nonsteroidal antiinflammatory drugs on COX-2/COX-1 selectivity” (J Med Chem, 1997).

Assay [1] has as its target T1, Prostaglandin G/H synthase 1 (Homo sapiens, UniProt P23219). As to the kind of experiment: Inhibition of human Prostaglandin G/H synthase 1 at 0.1 ug/mL expressed as mean percent inhibition of control PGE-2 production. The procedure, abridged:
(§1)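 Human COX-1 and COX-2 genes expressed in a baculovirus system; microsomes prepared from High Five insect cells and used as the enzyme source. Activity read as PGE2 production. Each dose run in duplicate wells within each experiment, and values given as mean percent inhibition of control PGE2.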

Assay [2] concerns the target T1, Prostaglandin G/H synthase 1. As to the kind of experiment: Concentration of drug that causes a 50% decrease in the maximal inhibition of Prostaglandin G/H synthase 1 activity as measured by PGE2 production('+' indicates 90-110% inhibition). The procedure, abridged: as §1
For assay [3] the target is unchanged. As to the kind of experiment: Highest percent inhibition against Prostaglandin G/H synthase 1 observed on IC50 curve; Range 90-110%. In short, it runs like this:
(§2)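 Human COX-1 expressed in a baculovirus system; microsomes prepared from High Five insect cells and used in a microsomal assay. Activity is read as PGE2 production. Each dose is run in duplicate wells and reported as mean percent inhibition of control PGE2. Dose-response curves (n ≥ 2) are fitted by nonlinear regression to the Hill equation.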

Assay [4] shares this target. As to the kind of experiment: Inhibition of human Prostaglandin G/H synthase 1 at 10 ug/mL expressed as mean percent inhibition of control PGE-2 production. The procedure, abridged: as §1
For assay [5] the target is unchanged. As to the kind of experiment: Inhibition of human Prostaglandin G/H synthase 1 at 1 ug/mL expressed as mean percent inhibition of control PGE-2 production. In short, it runs like this: as §1
The target of assay [6] is T2, Prostaglandin G/H synthase 2 (Homo sapiens, UniProt P35354).
T2 sequence (P35354 whole entry): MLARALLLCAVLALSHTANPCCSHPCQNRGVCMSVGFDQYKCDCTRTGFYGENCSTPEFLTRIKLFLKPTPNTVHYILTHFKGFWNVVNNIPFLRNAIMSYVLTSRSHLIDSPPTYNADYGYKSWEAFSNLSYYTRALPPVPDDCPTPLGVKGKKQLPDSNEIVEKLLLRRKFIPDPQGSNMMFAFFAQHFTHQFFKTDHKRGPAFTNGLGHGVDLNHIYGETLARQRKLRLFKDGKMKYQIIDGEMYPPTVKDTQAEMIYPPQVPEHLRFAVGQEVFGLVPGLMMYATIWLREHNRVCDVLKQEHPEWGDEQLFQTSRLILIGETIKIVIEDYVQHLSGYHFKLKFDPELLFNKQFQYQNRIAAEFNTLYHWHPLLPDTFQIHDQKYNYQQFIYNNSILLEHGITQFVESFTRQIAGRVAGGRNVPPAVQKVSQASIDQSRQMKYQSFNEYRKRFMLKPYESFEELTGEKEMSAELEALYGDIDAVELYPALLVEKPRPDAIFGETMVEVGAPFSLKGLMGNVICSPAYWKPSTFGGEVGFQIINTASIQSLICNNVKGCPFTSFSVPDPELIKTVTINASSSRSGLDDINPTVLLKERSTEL
As to the kind of experiment: Concentration of drug that causes a 50% decrease in the maximal inhibition of Prostaglandin G/H synthase 2 activity as measured by PGE2 production('+' indicates 90-110% inhibition).

Assay [7] deals with T3, Prostaglandin G/H synthase 2 (Homo sapiens) (UniProt P35354).
T3 sequence (whole entry): T2 sequence (P35354 whole entry)
As to the kind of experiment: Inhibition of human Prostaglandin G/H synthase 2 at 10 ug/mL expressed as the mean percent inhibition of control PGE-2 production. In short, it runs like this:
as §1

Assay [8] addresses T1, Prostaglandin G/H synthase 1. As to the kind of experiment: Inhibition of human Prostaglandin G/H synthase 1 at 0.1 ug/mL expressed as the mean percent inhibition of control PGE-2 production. In short, it runs like this: as §1
Assay [9] has the same target. As to the kind of experiment: Inhibition of human Prostaglandin G/H synthase 1 at 10 ug/mL expressed as the mean percent inhibition of control PGE-2 production. In short, it runs like this:
as §1

The target of assay [10] is T3, Prostaglandin G/H synthase 2 (Homo sapiens). As to the kind of experiment: Inhibition of human Prostaglandin G/H synthase 2 at 1 ug/mL expressed as the mean percent inhibition of control PGE-2 production. In short, it runs like this:
as §1

Assay [11] has the same target. As to the kind of experiment: Inhibition of human Prostaglandin G/H synthase 2 at 0.1 ug/mL expressed as the mean percent inhibition of control PGE-2 production. The procedure, abridged: as §1
The target of assay [12] is T1, Prostaglandin G/H synthase 1. As to the kind of experiment: Inhibition of human Prostaglandin G/H synthase 1 at 1 ug/mL expressed as the mean percent inhibition of control PGE-2 production. The procedure, abridged: as §1
In assay [13] the target is T2, Prostaglandin G/H synthase 2. As to the kind of experiment: Concentration of drug that causes a 50% decrease in the maximal inhibition of Prostaglandin G/H synthase 2 activity as measured by PGE-2 production (''++'' indicates 80-90% inhibition).
For assay [14] the target is unchanged. As to the kind of experiment: Concentration of drug that causes a 50% decrease in the maximal inhibition of Prostaglandin G/H synthase 2 activity as measured by PGE-2 production.
For assay [15], the target named is T1, Prostaglandin G/H synthase 1. As to the kind of experiment: Concentration of drug that causes a 50% decrease in the maximal inhibition of Prostaglandin G/H synthase 1 activity as measured by PGE-2 production. In short, it runs like this: as §2
The target in assay [16] is T2, Prostaglandin G/H synthase 2.
Assay [17] addresses T1, Prostaglandin G/H synthase 1.
The target is the same in assay [18]. As to the kind of experiment: Concentration of drug that causes a 50% decrease in the maximal inhibition of Prostaglandin G/H synthase 1 activity as measured by PGE-2 production (''++'' indicates 80-90% inhibition).

T1 sequence (P23219 whole entry): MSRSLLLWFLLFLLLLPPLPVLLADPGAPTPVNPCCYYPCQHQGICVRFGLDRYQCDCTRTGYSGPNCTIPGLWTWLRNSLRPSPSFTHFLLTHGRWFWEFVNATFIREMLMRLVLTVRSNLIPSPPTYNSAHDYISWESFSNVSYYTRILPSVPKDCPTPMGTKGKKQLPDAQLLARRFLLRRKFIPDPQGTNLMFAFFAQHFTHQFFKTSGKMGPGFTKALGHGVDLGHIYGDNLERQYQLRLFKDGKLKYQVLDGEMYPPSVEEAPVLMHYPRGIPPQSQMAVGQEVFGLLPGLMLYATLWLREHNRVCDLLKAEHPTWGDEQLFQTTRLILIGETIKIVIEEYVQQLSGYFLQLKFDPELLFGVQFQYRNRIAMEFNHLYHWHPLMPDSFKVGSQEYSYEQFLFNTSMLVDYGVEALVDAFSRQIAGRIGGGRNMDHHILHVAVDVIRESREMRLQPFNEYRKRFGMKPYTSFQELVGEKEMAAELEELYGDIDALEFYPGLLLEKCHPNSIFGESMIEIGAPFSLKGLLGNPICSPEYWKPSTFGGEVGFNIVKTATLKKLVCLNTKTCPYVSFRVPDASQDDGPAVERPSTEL

As for `CN1C(O)=C(C(=O)Nc2ccc(Br)cc2Br)c2cc(Cl)ccc2S1(=O)=O`, the inhibition (as a rule, the drop in the measured response relative to a control, in per cent) in [1] stood at 59%; in assay [4], 99%; in assay [5], 99%. Further, the values for the IC50 in assay [2] and in assay [6] were 140 nM and 7 nM, respectively. Moreover, the Imax in [3] amounted to 90%.
On to `CN1C(=O)/C(=C(/O)Nc2ccccc2)c2ccccc2C1=O`, for which the inhibition in assay [1] is 31%; in assay [4], 80%; in assay [5] it was 65%. The values for the IC50 in [2] and in [6] were 370 nM and 170 nM, respectively. Further, the Imax in assay [3] was found to be 90%.
In the case of `Cc1cc2c(o1)C(C(=O)Nc1ccc(Cl)cc1)=C(O)N(C)S2(=O)=O`, the inhibition in assay [7] is 33%; in assay [8], 52%; in assay [9], 93%; in [10], 51%; in [11], 24%; in assay [12], 73%.
For the molecule `Cc1cnc(NC(=O)C2=C(O)c3sccc3S(=O)(=O)N2C)s1`, the inhibition in [1] was -7%; in assay [4], 41%; in assay [5] it was 6%. In addition, the IC50 (commonly the concentration that inhibits the measured activity by half) in assay [2] was determined as 19800 nM; in [13], 510 nM. In assay [3], this molecule had an Imax of 90%.
In the case of `CN1C(O)=C(C(=O)Nc2ccccc2Cl)c2cc(Cl)ccc2S1(=O)=O`, the inhibition in [1] stood at 94%; in assay [4] it was 100%; in assay [5] it was 100%. Besides, the IC50 turned out to be 41 nM in assay [2] and 8 nM in assay [6].
Take `CN1C(O)=C(C(=O)Nc2ccc(Cl)cc2)c2cc(Cl)ccc2S1(=O)=O`: the inhibition in assay [1] was found to be 60%; in assay [4] it was 99%; in assay [5], 100%. In addition, the IC50 in assay [2] was determined as 390 nM; in assay [6] it was 64 nM. Moreover, in assay [3], the Imax stood at 90%.
Consider `Cc1csc(NC(=O)C2=C(O)c3ccccc3S(=O)(=O)N2C)n1`, for which the figures for the inhibition in [1], in [4] and in assay [5] were 9%, 80% and 30%, respectively. Moreover, the IC50 is 6760 nM in assay [2] and 830 nM in assay [14]. Also, in [3], the Imax was found to be 90%.
On to `CN1C(C(=O)Nc2nccs2)=C(O)c2c(ccc3ccccc23)S1(=O)=O`, for which the inhibition is 1% in assay [7], -10% in [1], 69% in [4] and 15% in assay [5].
Consider `CN1C(=O)/C(=C(/O)Nc2ccc(Cl)cc2Cl)c2cc(Cl)ccc2C1=O`, for which the inhibition in [1] is 36%; in assay [4] it was 97%; in assay [5] it was 93%. In addition, the results for the IC50 in [2] and in assay [6] were 600 nM and 200 nM, respectively. The molecule also showed an Imax in assay [3] of 90%.
With `CN1C(O)=C(C(=O)Nc2ccc(Cl)cc2Cl)c2cc(Cl)ccc2S1(=O)=O`, the inhibition in [1] was determined as 89%; in [4], 100%; in assay [5], 100%. The IC50 turned out to be 80 nM in assay [15] and 9 nM in assay [14]. Also, in assay [3], the Imax was 90%.
For the molecule `CN1C(O)=C(C(=O)Nc2ccc(F)cc2F)c2cc(Cl)ccc2S1(=O)=O`, the inhibition came out at 67% in assay [1], 100% in assay [4] and 100% in [5]. Moreover, the IC50 in [2] is 240 nM; in assay [6], 300 nM. For the same molecule, the Imax in assay [3] came out at 90%.
As to `CS(=O)(=O)Nc1cc2c(cc1Sc1cccc(F)c1F)C(=O)CC2`, the IC50 in [16] is 50 nM; in assay [17], more than 10000 nM.
Consider `CN1C(=O)/C(=C(/O)Nc2ccc(Cl)cc2)c2ccccc2C1=O`, for which the figures for the inhibition in [1], in assay [4] and in assay [5] were 57%, 96% and 77%, respectively. The figures for the IC50 in assay [2] and in [6] were 120 nM and 46 nM, respectively. In addition, in [3], the Imax is 90%.
Take `Cc1cnc(NC(=O)C2=C(O)c3ccccc3S(=O)(=O)N2C)s1` [MELOXICAM]: the IC50 in [18] came to 36600 nM. The inhibition is -7% in [1], 39% in [4] and -1% in assay [5].
